The target of assay [1] is T1, Adrenergic receptor alpha-1 (Rattus norvegicus, UniProt P15823+P23944+P43140).
T1 sequence (P15823 whole entry): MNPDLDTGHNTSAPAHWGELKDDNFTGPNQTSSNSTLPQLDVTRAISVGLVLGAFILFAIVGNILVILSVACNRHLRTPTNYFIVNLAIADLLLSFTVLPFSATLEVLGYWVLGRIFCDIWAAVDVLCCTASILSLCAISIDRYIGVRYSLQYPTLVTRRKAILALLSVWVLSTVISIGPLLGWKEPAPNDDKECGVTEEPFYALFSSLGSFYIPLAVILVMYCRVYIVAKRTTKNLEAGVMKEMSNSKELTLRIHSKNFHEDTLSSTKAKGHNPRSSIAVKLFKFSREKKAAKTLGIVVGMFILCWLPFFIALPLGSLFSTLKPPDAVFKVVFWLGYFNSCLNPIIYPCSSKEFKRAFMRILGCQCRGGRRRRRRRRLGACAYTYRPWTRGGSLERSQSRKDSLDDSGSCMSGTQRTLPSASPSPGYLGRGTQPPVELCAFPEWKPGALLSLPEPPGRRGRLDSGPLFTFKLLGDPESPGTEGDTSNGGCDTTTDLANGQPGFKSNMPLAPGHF
T1 sequence (P23944 whole entry): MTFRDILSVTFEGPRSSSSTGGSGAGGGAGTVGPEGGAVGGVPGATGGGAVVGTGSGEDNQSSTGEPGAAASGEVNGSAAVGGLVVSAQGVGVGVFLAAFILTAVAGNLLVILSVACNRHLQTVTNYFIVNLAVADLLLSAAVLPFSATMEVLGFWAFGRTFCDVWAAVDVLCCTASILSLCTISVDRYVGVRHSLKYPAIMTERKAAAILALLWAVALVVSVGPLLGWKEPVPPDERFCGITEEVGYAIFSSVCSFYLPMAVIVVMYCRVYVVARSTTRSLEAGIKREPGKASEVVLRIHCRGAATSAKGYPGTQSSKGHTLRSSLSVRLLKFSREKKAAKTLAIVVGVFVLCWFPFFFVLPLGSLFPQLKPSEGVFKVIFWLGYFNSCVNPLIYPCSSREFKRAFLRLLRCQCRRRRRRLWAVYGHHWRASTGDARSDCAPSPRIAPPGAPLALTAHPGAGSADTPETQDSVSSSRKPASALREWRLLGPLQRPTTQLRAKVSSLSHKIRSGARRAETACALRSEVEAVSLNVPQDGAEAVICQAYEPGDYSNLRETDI
T1 sequence (P43140 whole entry): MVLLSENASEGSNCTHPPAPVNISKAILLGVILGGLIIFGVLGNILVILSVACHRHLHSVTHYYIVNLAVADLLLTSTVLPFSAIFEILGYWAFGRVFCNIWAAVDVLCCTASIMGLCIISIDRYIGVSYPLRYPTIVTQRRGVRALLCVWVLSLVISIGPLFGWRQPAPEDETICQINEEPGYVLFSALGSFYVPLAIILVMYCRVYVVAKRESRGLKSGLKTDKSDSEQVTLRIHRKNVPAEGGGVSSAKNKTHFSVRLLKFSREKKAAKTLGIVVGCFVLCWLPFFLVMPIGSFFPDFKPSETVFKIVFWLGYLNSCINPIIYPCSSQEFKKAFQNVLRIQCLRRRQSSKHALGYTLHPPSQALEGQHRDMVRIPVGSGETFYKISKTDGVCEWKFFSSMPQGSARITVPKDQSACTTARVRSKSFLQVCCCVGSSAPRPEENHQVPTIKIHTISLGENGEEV
Put plainly: Alpha-1 adrenergic receptor antagonist activity in a rat anococcygeus. Values ranges from 6.29-6.54. The format is functional.

In assay [2] the target is T2, Adrenergic receptor alpha-1 (Rattus norvegicus) (UniProt P15823+P23944+P43140). Put plainly: Alpha-1 adrenergic receptor binding activity relative to idazoxan. It counts as protein assay.
The target of assay [3] is T3, Adrenergic receptor alpha-2 (Rattus norvegicus) (UniProt P22086+P19328+P22909). Put plainly: Presynaptic antagonist activity towards alpha-2 adrenergic receptor. It counts as functional. The method, boiled down: (§1)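 Vas deferens from rat or mouse; the mouse tissue was in Mg-free Krebs at 30 °C under 0.5 g tension, stimulated at 0.1 Hz, 3 ms, 100–140 V, giving a twitch of about 100 mg. […] Standard curves were run before and after the test curve.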

Assay [4] has as its target T4, Adrenergic receptor alpha-2 (Rattus norvegicus, UniProt P22086+P19328+P22909).
T4 sequence (P22086 whole entry): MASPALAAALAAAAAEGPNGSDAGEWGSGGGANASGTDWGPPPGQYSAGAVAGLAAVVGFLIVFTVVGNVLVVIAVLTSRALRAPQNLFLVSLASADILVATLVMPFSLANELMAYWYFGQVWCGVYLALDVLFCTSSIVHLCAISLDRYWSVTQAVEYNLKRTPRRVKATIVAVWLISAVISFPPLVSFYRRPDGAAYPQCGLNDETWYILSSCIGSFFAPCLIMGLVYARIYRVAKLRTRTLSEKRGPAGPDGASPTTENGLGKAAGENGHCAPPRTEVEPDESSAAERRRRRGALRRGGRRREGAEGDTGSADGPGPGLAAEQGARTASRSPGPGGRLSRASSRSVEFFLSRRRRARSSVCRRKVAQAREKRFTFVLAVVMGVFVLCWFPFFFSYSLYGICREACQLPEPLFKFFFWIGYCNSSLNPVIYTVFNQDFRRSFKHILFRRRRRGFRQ
T4 sequence (P19328 whole entry): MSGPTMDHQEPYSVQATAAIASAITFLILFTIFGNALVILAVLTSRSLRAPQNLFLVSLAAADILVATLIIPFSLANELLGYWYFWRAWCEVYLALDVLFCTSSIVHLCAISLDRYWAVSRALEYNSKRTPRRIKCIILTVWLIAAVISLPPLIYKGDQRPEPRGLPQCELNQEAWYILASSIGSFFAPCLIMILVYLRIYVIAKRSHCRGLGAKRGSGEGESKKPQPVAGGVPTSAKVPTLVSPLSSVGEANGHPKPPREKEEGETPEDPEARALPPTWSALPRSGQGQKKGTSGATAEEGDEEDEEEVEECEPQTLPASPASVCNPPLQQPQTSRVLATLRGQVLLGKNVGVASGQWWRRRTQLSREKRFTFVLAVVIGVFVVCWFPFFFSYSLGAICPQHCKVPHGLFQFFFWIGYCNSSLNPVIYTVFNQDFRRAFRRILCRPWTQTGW
T4 sequence (P22909 whole entry): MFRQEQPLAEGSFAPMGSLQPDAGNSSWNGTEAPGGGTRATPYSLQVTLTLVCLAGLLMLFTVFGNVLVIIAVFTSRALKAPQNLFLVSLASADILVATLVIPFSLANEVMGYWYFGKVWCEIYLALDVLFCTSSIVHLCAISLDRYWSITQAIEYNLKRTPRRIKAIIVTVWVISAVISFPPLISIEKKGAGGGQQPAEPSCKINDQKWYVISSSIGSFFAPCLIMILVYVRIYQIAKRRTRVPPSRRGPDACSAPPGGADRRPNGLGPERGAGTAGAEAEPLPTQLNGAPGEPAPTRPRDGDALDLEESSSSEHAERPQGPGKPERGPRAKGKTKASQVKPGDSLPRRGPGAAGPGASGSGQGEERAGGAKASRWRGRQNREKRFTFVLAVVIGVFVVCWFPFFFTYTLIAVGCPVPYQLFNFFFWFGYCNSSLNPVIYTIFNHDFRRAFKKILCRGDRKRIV
Kind of assay: Alpha-2 adrenergic receptor antagonist activity in a rat vas deferens assay. Values ranges from 8.37-9.10. The format is functional. The method, boiled down: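 pA2 at presynaptic α2-adrenoreceptors in field-stimulated rat vas deferens. Tissue was held in Krebs solution (NaCl 118 mM, KCl 4.7 mM, CaCl2 2.5 mM, KH2PO4 1.2 mM, MgSO4 0.6 mM, NaHCO3 25 mM, dextrose 11.1 mM) gassed with 95% O2/5% CO2 at 30 °C. Stimulation was 3-ms pulses, 40 V, 0.1 Hz, with contractions recorded isometrically. Twitches were inhibited by clonidine (110 nM).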

The target of assay [5] is T3, Adrenergic receptor alpha-2 (Rattus norvegicus). Kind of assay: Alpha-2 adrenergic receptor antagonist activity compared to idazoxan. It counts as functional. The method, boiled down: as §1
In assay [6] the target is T2, Adrenergic receptor alpha-1 (Rattus norvegicus). Put plainly: post-synaptic antagonist activity towards alpha-1 adrenergic receptor was determined. Concentration giving a dose response to phenylephrine (idazoxan=1) was reported. The format is functional. In short, it runs like this: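 Rat anococcygeus, postsynaptic α1 antagonism. At least five phenylephrine concentration–response curves were run alone, then at least four with the antagonist present.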

For assay [7], the target named is Adrenergic receptor alpha (Rattus norvegicus) (UniProt P15823+P23944+P43140+P22086+P19328+P22909). Kind of assay: Selectivity as ratio […] against alpha-2 receptor to that of alpha-1 receptor. It counts as protein assay.
Assay [8] addresses T2, Adrenergic receptor alpha-1 (Rattus norvegicus). Put plainly: Alpha-1 adrenergic receptor antagonist activity relative to idazoxan. The format is functional. In short, it runs like this: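 The agonist was phenylephrine, tested on isolated rat anococcygeus under 0.5 g initial tension. At least five phenylephrine dose-response curves were run alone, then at least four in the presence of the analogue.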

The target of assay [9] is T4, Adrenergic receptor alpha-2. Kind of assay: Alpha-2 adrenergic receptor antagonist activity in a rat vas deferens assay. Values ranges from 7.77-8.21. It counts as functional, tissue-based.
Assay [10] has as its target T1, Adrenergic receptor alpha-1. Kind of assay: Alpha-1 adrenergic receptor activity in a rat anococcygeus. Values ranges from 5.49-6.90.

Consider `c1ccc(COC2(C3=NCCN3)COc3ccccc3O2)cc1` (centres undefined), for which the figures for the pA2 in assay [1] and in assay [4] were 6.39 and 8.68, respectively. Also, the Relative potency worked out at 1.2 in assay [2] and 1.5 in [5]. The potency relative to idazoxan in assay [3] is 2. Further, the Postsynaptic antagonist in assay [6] came out at 3. The Ratio in assay [7] stood at 0.7.
In assay [3], `C1=C(C2(C3=NCCN3)COc3ccccc3O2)CC1.Cl` (centres undefined) had a potency relative to idazoxan of 0.3. The Relative potency in [8] and in assay [5] was 0.3 in each case. This compound showed a Postsynaptic antagonist in assay [6] of 0.13. The pA2 was found to be 8.21 in assay [9] and 6.9 in [10]. Further, in assay [7], the Ratio came out at 2.3.

In general, pA2 refers to the negative logarithm of the molar antagonist concentration that doubles the agonist concentration needed for the same response. Low values mean lower antagonist potency, high ones higher antagonist potency.

The values are drawn from ChEMBL document CHEMBL1123096, “Alpha-adrenoreceptor reagents. 3. Synthesis of some 2-substituted 1,4-benzodioxans as selective presynaptic alpha 2-adrenoreceptor antagonists” (J Med Chem, 1985).
